# Laboratory results published in the M2OR odorant receptor database.
# Legend:
# Conditions in all cases: stereoisomer not certain
# OR10J5 (Homo sapiens) = target: T1, OR10J5 (Homo sapiens) (UniProt Q8NHC4)
# T1 sequence (whole entry): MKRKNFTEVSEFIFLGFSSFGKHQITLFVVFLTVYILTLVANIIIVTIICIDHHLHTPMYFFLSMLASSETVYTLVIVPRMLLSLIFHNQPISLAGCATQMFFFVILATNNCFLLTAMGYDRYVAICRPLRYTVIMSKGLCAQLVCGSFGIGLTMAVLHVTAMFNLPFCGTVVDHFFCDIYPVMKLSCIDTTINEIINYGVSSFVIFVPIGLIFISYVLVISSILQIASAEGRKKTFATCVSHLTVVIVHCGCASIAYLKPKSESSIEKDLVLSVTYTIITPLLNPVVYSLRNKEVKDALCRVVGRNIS
# Procedure, shortened: (§1)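 Whether a receptor–molecule pair is responsive (active) rests on the original authors' judgment that its measured signal was statistically different from baseline. Pairs without that judgment are non-responsive (inactive). Sources used varied assay methods, commonly transient luciferase assays in mammalian cell lines.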
# OR10H2 (Homo sapiens) = target: T2, OR10H2 (Homo sapiens) (UniProt O60403)
# T2 sequence (whole entry): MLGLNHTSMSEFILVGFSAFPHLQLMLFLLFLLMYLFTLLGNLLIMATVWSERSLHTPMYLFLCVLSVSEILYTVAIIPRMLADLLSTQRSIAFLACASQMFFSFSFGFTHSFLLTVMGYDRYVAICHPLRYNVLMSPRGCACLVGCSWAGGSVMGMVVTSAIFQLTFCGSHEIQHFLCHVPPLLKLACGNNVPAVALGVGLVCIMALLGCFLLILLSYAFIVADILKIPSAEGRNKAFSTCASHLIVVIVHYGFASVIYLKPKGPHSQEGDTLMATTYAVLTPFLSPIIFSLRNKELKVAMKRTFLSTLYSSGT
# Procedure, shortened: as §1
# OR10G2 (Homo sapiens) = OR10G2 (Homo sapiens) (UniProt Q8NGC3)
# Chain of OR10G2 (Homo sapiens) (Q8NGC3 whole entry): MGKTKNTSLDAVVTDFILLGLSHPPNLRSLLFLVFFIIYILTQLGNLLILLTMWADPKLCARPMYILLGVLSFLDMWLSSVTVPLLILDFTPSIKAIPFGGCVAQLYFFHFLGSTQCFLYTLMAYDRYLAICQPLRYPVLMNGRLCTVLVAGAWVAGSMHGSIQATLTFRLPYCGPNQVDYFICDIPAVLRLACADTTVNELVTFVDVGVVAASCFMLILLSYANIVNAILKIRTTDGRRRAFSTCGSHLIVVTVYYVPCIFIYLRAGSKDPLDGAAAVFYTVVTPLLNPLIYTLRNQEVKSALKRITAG
# Procedure, shortened: as §1
# OR10G3 (Homo sapiens) = OR10G3 (Homo sapiens) (UniProt Q8NGC4)
# Chain of OR10G3 (Homo sapiens) (Q8NGC4 whole entry): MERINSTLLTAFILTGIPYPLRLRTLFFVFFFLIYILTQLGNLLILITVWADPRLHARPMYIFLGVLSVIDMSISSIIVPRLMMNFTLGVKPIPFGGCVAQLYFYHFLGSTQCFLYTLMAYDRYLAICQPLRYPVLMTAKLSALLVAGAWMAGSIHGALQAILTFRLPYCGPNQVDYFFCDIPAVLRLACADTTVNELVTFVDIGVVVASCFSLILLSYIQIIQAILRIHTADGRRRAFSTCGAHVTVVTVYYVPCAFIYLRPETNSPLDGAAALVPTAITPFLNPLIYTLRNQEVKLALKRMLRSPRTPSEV
# Procedure, shortened: as §1
# OR10G4 (Homo sapiens) = OR10G4 (Homo sapiens) (UniProt Q8NGN3)
# Chain of OR10G4 (Homo sapiens) (Q8NGN3 whole entry): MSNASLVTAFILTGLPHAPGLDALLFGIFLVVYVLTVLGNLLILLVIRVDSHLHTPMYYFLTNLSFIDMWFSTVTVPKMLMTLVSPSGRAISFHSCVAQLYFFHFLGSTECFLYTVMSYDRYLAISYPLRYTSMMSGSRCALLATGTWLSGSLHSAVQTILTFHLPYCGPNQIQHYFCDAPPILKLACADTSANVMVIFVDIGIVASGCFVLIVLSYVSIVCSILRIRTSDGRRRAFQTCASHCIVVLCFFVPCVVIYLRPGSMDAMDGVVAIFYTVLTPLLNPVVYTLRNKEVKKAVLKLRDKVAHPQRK
# Procedure, shortened: as §1
# OR10G6 (Homo sapiens) = OR10G6 (Homo sapiens) (UniProt Q8NH81)
# Chain of OR10G6 (Homo sapiens) (Q8NH81 whole entry): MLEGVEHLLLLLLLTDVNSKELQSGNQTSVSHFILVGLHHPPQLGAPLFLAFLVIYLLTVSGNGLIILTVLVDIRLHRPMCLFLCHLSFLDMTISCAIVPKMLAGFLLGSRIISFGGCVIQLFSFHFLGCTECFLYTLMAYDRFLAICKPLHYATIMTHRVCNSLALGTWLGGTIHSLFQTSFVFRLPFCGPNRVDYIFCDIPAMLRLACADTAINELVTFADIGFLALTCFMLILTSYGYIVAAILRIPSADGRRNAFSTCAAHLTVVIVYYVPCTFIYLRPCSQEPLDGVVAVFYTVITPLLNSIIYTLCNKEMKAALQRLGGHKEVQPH
# Procedure, shortened: as §1
# OR10G7 (Homo sapiens) = OR10G7 (Homo sapiens) (UniProt Q8NGN6)
# Chain of OR10G7 (Homo sapiens) (Q8NGN6 whole entry): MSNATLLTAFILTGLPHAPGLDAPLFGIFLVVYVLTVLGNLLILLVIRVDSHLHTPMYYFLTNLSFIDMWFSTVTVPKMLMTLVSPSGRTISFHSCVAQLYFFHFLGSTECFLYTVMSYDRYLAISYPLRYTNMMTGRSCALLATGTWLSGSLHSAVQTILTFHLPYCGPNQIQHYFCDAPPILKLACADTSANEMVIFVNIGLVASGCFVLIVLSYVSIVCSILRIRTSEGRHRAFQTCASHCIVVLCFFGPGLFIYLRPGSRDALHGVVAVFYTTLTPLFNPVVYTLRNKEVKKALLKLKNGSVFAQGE
# Procedure, shortened: as §1
# OR10G8 (Homo sapiens) = OR10G8 (Homo sapiens) (UniProt Q8NGN5)
# Chain of OR10G8 (Homo sapiens) (Q8NGN5 whole entry): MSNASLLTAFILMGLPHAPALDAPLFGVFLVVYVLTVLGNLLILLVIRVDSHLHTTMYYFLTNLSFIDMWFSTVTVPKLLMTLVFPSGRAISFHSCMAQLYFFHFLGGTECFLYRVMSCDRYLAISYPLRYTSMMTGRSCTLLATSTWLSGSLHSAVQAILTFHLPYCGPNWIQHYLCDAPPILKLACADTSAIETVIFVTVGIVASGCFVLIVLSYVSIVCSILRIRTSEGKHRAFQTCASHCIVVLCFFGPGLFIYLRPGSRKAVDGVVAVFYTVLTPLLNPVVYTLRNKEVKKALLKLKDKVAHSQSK
# Procedure, shortened: as §1
# OR10G9 (Homo sapiens) = OR10G9 (Homo sapiens) (UniProt Q8NGN4)
# Chain of OR10G9 (Homo sapiens) (Q8NGN4 whole entry): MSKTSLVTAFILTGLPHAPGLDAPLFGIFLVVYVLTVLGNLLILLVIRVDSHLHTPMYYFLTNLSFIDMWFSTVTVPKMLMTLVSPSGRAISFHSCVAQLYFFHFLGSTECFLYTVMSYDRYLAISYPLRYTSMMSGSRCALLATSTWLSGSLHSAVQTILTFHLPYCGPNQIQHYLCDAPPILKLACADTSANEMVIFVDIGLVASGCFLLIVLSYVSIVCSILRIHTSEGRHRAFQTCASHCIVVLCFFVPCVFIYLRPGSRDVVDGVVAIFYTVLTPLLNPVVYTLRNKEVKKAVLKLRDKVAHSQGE
# Procedure, shortened: as §1
# OR10H1 (Homo sapiens) = OR10H1 (Homo sapiens) (UniProt Q9Y4A9)
# Chain of OR10H1 (Homo sapiens) (Q9Y4A9 whole entry): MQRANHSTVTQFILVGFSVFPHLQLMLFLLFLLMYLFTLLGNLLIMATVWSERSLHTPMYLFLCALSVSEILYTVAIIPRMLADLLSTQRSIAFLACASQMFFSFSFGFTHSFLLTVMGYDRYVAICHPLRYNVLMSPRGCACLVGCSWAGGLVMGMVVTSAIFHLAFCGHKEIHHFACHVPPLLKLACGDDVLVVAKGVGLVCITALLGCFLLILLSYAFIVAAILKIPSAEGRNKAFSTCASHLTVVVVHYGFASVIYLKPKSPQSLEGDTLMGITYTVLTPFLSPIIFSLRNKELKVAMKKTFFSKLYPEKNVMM
# Procedure, shortened: as §1
# OR10H3 (Homo sapiens) = OR10H3 (Homo sapiens) (UniProt O60404)
# Chain of OR10H3 (Homo sapiens) (O60404 whole entry): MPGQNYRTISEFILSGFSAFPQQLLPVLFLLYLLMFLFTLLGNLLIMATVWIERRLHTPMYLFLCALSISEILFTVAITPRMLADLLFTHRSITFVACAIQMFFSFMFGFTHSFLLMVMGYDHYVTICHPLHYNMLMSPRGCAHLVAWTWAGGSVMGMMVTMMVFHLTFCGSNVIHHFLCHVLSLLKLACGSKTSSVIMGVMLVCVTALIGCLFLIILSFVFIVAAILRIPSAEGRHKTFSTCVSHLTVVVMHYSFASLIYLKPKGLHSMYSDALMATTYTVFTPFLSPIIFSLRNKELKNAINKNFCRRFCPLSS
# Procedure, shortened: as §1
# OR10H4 (Homo sapiens) = OR10H4 (Homo sapiens) (UniProt Q8NGA5)
# Chain of OR10H4 (Homo sapiens) (Q8NGA5 whole entry): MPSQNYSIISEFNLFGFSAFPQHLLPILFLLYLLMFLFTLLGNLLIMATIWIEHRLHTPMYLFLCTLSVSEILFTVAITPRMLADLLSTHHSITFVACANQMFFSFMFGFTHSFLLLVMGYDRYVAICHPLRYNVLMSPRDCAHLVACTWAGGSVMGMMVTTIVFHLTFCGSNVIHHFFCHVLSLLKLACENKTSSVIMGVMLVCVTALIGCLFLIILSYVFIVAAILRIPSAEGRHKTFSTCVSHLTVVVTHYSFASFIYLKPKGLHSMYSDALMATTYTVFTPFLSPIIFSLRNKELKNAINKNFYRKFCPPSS
# Procedure, shortened: as §1
# OR10H5 (Homo sapiens) = OR10H5 (Homo sapiens) (UniProt Q8NGA6)
# Chain of OR10H5 (Homo sapiens) (Q8NGA6 whole entry): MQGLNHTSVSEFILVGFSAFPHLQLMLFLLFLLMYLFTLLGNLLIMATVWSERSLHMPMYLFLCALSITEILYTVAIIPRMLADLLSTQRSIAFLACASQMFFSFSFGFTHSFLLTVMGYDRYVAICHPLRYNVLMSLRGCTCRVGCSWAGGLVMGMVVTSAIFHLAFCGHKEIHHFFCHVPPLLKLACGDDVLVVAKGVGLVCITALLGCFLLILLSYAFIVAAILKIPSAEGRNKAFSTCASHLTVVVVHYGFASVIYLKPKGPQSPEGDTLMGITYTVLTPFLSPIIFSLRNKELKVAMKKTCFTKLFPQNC
# Procedure, shortened: as §1
# OR10J3 (Homo sapiens) = OR10J3 (Homo sapiens) (UniProt Q5JRS4)
# Chain of OR10J3 (Homo sapiens) (Q5JRS4 whole entry): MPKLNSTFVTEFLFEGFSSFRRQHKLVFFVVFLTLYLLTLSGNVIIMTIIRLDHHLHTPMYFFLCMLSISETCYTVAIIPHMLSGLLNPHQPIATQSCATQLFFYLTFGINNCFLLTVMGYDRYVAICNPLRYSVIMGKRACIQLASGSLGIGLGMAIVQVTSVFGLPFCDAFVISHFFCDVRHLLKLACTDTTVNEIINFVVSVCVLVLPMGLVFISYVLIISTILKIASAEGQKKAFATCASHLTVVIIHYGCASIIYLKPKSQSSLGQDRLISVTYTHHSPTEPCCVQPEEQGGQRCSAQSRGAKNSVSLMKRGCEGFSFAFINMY
# Procedure, shortened: as §1
# OR10J4 (Homo sapiens) = OR10J4 (Homo sapiens) (UniProt P0C629)
# Chain of OR10J4 (Homo sapiens) (P0C629 whole entry F198I): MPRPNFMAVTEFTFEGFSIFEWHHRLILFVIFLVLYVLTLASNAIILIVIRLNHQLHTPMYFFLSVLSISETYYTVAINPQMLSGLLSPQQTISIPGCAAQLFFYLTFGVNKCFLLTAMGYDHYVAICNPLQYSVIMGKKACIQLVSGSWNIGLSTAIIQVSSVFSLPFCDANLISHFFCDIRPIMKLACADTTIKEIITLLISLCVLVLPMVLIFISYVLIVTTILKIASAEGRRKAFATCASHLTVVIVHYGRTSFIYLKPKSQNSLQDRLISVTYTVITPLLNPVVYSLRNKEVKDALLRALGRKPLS
# Procedure, shortened: as §1
# OR10K1 (Homo sapiens) = OR10K1 (Homo sapiens) (UniProt Q8NGX5)
# Chain of OR10K1 (Homo sapiens) (Q8NGX5 whole entry): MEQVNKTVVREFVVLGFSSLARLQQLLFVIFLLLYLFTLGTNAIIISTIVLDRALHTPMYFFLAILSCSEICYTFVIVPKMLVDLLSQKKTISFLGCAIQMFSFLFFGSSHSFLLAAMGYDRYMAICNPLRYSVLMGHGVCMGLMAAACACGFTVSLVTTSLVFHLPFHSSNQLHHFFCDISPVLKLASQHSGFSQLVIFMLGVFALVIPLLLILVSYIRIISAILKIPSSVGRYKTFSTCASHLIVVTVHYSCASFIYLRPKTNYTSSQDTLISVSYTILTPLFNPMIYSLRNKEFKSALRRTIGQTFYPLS
# Procedure, shortened: as §1
# OR10K2 (Homo sapiens) = OR10K2 (Homo sapiens) (UniProt Q6IF99)
# Procedure, shortened: as §1
# OR10P1 (Homo sapiens) = OR10P1 (Homo sapiens) (UniProt Q8NGE3)
# Chain of OR10P1 (Homo sapiens) (Q8NGE3 whole entry): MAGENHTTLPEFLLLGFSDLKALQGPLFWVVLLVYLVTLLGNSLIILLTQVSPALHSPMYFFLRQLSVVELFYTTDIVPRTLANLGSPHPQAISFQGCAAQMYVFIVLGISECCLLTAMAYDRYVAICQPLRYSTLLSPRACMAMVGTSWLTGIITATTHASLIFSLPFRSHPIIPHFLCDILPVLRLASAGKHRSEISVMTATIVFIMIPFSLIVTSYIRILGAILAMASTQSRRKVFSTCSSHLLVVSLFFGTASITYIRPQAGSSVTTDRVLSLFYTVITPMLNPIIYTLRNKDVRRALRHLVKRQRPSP
# Procedure, shortened: as §1
# OR10D3 (Homo sapiens) = OR10D3 (Homo sapiens) (UniProt Q8NH80)
# Procedure, shortened: as §1
# OR10J1 (Homo sapiens) = OR10J1 (Homo sapiens) (UniProt P30954)
# Procedure, shortened: as §1
compound,measurement,setting,value
O=c1cc(O)c2ccccc2o1,odorant receptor agonist call,OR10J5 (Homo sapiens),inactive
O=CC=Cc1ccccc1,odorant receptor agonist call,OR10H2 (Homo sapiens),active
CCC1CCC(=O)O1 (stereo not given),odorant receptor agonist call,OR10J5 (Homo sapiens),inactive
C=CCc1ccccc1,odorant receptor agonist call,OR10J5 (Homo sapiens),inactive
Cc1c([N+](=O)[O-])c(C)c([N+](=O)[O-])c(C(C)(C)C)c1[N+](=O)[O-],odorant receptor agonist call,OR10G2 (Homo sapiens),inactive
same,odorant receptor agonist call,OR10G3 (Homo sapiens),inactive
same,odorant receptor agonist call,OR10G4 (Homo sapiens),inactive
same,odorant receptor agonist call,OR10G6 (Homo sapiens),inactive
same,odorant receptor agonist call,OR10G7 (Homo sapiens),inactive
same,odorant receptor agonist call,OR10G8 (Homo sapiens),inactive
same,odorant receptor agonist call,OR10G9 (Homo sapiens),inactive
same,odorant receptor agonist call,OR10H1 (Homo sapiens),inactive
same,odorant receptor agonist call,OR10H2 (Homo sapiens),inactive
same,odorant receptor agonist call,OR10H3 (Homo sapiens),inactive
same,odorant receptor agonist call,OR10H4 (Homo sapiens),inactive
same,odorant receptor agonist call,OR10H5 (Homo sapiens),inactive
same,odorant receptor agonist call,OR10J3 (Homo sapiens),inactive
same,odorant receptor agonist call,OR10J4 (Homo sapiens),inactive
same,odorant receptor agonist call,OR10J5 (Homo sapiens),inactive
same,odorant receptor agonist call,OR10K1 (Homo sapiens),inactive
same,odorant receptor agonist call,OR10K2 (Homo sapiens),inactive
same,odorant receptor agonist call,OR10P1 (Homo sapiens),inactive
C=CCOC(=O)Cc1ccccc1,odorant receptor agonist call,OR10D3 (Homo sapiens),inactive
same,odorant receptor agonist call,OR10G2 (Homo sapiens),inactive
same,odorant receptor agonist call,OR10G3 (Homo sapiens),inactive
same,odorant receptor agonist call,OR10G4 (Homo sapiens),inactive
same,odorant receptor agonist call,OR10G6 (Homo sapiens),inactive
same,odorant receptor agonist call,OR10G7 (Homo sapiens),inactive
same,odorant receptor agonist call,OR10G8 (Homo sapiens),inactive
same,odorant receptor agonist call,OR10G9 (Homo sapiens),inactive
same,odorant receptor agonist call,OR10H1 (Homo sapiens),inactive
same,odorant receptor agonist call,OR10H2 (Homo sapiens),inactive
same,odorant receptor agonist call,OR10H3 (Homo sapiens),inactive
same,odorant receptor agonist call,OR10H4 (Homo sapiens),inactive
same,odorant receptor agonist call,OR10H5 (Homo sapiens),inactive
same,odorant receptor agonist call,OR10J1 (Homo sapiens),inactive
same,odorant receptor agonist call,OR10J3 (Homo sapiens),inactive
same,odorant receptor agonist call,OR10J5 (Homo sapiens),inactive
same,odorant receptor agonist call,OR10K1 (Homo sapiens),inactive
same,odorant receptor agonist call,OR10P1 (Homo sapiens),inactive
